In ChEMBL document CHEMBL4680130, “Substituted 4-phenylthiazoles: Development of potent and selective A, A and dual A/A adenosine receptor antagonists” (Eur J Med Chem, 2020):

What was measured:
[1] = target: Adenosine receptor A2a (Rattus norvegicus) (UniProt P30543); assay: Displacement of [3H]MSX2 from adenosine receptor A2A in rat brain striatum membranes at 0.1 uM incubated for 30 mins by radioligand competition assay relative to control; conditions: Cell membrane
How it was run: (§1)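 A2A binding, [3H]MSX-2 1.0 nM. Membranes: rat brain striatum, or HEK293 cells expressing human A2A. Adenosine deaminase preincubation 20 min, then 30 min at rt in 50 mM Tris-HCl pH 7.4 with 2.5% DMSO. Nonspecific binding defined by 50 µM NECA. GF/B filtration, scintillation counting. Single-concentration percent inhibition, ≥3 experiments in duplicate or triplicate.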

Adenosine receptor A3 [2] = target: T1, Adenosine receptor A3 (Rattus norvegicus, UniProt P28647); assay: Displacement of [3H]NECA from rat adenosine receptor A3 expressed in CHO cell membranes incubated for 60 mins by radioligand competition assay; design: species or system Cell membrane
T1 sequence (P28647 whole entry): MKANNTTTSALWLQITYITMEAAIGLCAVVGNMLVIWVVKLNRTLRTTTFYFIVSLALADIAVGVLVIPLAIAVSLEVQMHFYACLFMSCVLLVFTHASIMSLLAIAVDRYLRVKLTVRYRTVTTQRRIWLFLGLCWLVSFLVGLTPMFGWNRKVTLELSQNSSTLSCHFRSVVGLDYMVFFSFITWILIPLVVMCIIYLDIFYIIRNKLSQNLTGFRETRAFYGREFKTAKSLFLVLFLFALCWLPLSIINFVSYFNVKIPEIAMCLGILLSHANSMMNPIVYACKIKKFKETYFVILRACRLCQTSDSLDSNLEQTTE

[3] = target: T2, Adenosine receptor A2b (Rattus norvegicus) (UniProt P29276); assay: Displacement of [3H]PSB-603 from rat adenosine receptor A2B expressed in CHO cell membranes at 0.1 uM incubated for 75 mins by radioligand competition assay relative to control; conditions: Cell membrane
T2 sequence (whole entry): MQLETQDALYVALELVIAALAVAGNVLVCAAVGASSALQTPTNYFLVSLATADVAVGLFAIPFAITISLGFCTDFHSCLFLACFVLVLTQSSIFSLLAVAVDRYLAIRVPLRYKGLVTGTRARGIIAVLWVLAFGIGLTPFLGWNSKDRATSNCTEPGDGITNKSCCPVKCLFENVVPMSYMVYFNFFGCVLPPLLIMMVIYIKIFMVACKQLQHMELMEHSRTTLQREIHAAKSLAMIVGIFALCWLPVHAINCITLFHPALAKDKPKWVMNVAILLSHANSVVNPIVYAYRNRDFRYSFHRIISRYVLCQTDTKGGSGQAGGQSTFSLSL
How it was run: (§2)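 CHO membranes expressing human or rat A2B, [3H]PSB-603 0.3 nM. Nonspecific binding defined by 10 µM DPCPX. Preincubated 20 min with adenosine deaminase, then 75 min at rt in Tris-HCl pH 7.4 with 2.5% DMSO. Filters washed with ice-cold 50 mM Tris-HCl containing 0.1% BSA; scintillation counting.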

[4] = target: T3, Adenosine receptor A3 (Homo sapiens) (UniProt P0DMS8); assay: Displacement of [3H]PSB-11 from human adenosine receptor A3 expressed in CHO cell membranes at 0.1 uM incubated for 60 mins by radioligand competition assay; conditions: Cell membrane, filed as antagonist, dose 0.1 µM
T3 sequence (whole entry): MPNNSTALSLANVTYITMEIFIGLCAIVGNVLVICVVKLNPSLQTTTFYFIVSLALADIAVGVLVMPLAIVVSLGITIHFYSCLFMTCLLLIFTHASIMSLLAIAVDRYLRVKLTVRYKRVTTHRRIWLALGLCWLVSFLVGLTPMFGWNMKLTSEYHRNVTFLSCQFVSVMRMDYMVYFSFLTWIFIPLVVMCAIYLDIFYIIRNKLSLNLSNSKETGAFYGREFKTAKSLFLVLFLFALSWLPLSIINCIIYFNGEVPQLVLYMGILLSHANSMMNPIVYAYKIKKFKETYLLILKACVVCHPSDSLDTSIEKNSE
How it was run: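 CHO membranes expressing human A3, [3H]PSB-11 0.5 nM. Nonspecific binding defined by 100 µM R-PIA. Adenosine deaminase preincubation 20 min, then 60 min at rt in 50 mM Tris-HCl pH 7.4 with 2.5% DMSO. Filtered on GF/B, scintillation counted.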

Adenosine receptor A2a [5] = target: Adenosine receptor A2a (Homo sapiens, UniProt P29274); assay: Displacement of [3H]MSX2 from human adenosine receptor A2A expressed in HEK293 cell membranes at 0.1 uM incubated for 30 mins by radioligand competition assay relative to control; conditions: Cell membrane, in the assay text read “at 1 uM” for “at 0.1 uM”; how it was run: as §1
Adenosine receptor A3 [6] = target: T4, Adenosine receptor A3 (Homo sapiens, UniProt P0DMS8); assay: Displacement of [3H]PSB-11 from human adenosine receptor A3 expressed in CHO cell membranes incubated for 60 mins by radioligand competition assay; design: species or system Cell membrane
T4 sequence (P0DMS8 whole entry): T3 sequence (whole entry)

Adenosine receptor A1 [7] = target: T5, Adenosine receptor A1 (Rattus norvegicus, UniProt P25099); assay: Displacement of [3H]DPCPX from rat brain cortical membrane A1AR in absence of GTP by scintillation counting analysis; format: cell membranes, Cortex, Cell membrane
T5 sequence (P25099 whole entry): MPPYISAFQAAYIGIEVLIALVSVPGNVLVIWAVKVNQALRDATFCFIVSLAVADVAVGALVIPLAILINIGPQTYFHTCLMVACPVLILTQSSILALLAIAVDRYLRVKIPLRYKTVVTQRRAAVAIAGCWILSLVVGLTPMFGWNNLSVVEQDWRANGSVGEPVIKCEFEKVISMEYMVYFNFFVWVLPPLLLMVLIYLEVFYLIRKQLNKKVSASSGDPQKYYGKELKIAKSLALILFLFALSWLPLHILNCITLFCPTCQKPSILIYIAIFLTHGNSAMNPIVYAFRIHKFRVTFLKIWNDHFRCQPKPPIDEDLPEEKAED

Adenosine receptor A1 [8] = target: T5, Adenosine receptor A1; assay: Displacement of [3H]CCPA from adenosine receptor A1 in rat brain cortex membranes incubated for 90 mins by radioligand competition assay; format: cell membranes, Cell membrane
Adenosine receptor A2a [9] = target: Adenosine receptor A2a (Rattus norvegicus, UniProt P30543); assay: Displacement of [3H]MSX2 from adenosine receptor A2A in rat brain striatum membranes incubated for 30 mins by radioligand competition assay; format: cell membranes, Cell membrane
Adenosine receptor A2b = target: T6, Adenosine receptor A2b (Rattus norvegicus, UniProt P29276); assay: Displacement of [3H]PSB-603 from rat adenosine receptor A2B expressed in CHO cell membranes incubated for 75 mins by radioligand competition assay; design: species or system Cell membrane; how it was run: as §2
T6 sequence (P29276 whole entry): T2 sequence (whole entry)

[10] = target: T7, Adenosine receptor A3 (Rattus norvegicus) (UniProt P28647); assay: Displacement of [3H]NECA from rat adenosine receptor A3 expressed in CHO cell membranes at 0.1 uM incubated for 60 mins by radioligand competition assay relative to control; conditions: Cell membrane
T7 sequence (whole entry): T1 sequence (P28647 whole entry)
How it was run: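 CHO membranes expressing rat A3, [3H]NECA 10 nM. Nonspecific binding defined by 100 µM R-PIA. Preincubated 20 min with adenosine deaminase, then 60 min at rt in 50 mM Tris-HCl pH 7.4 with 2.5% DMSO. GF/B filtration, scintillation counting.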

Adenosine receptor A1 [11] = target: T5, Adenosine receptor A1; assay: Displacement of [3H]CCPA from rat adenosine receptor A1 by radioligand competition assay
How it was run: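 A1 competition binding with [3H]CCPA, 0.5 nM. Membranes: CHO cells expressing human A1, or rat brain cortex. Membranes preincubated 20 min with adenosine deaminase (2 U/mL per mg protein). Incubation 90 min at rt in 50 mM Tris-HCl pH 7.4 with 2.5% final DMSO. Nonspecific binding defined by 10 µM 2-chloroadenosine. GF/B filtration, scintillation counting.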

Chain of Adenosine receptor A2a (Homo sapiens, UniProt P29274) (P29274 whole entry): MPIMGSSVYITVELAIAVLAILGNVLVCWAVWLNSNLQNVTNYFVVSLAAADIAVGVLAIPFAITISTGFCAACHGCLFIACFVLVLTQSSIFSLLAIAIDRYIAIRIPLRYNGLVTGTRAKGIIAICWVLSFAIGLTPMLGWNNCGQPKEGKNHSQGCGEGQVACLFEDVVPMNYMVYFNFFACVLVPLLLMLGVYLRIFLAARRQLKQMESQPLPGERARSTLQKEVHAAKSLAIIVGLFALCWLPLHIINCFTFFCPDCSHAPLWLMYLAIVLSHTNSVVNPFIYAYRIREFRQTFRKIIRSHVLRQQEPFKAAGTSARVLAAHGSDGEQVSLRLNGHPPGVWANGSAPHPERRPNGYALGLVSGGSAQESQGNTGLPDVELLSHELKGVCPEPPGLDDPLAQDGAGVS
Chain of Adenosine receptor A2a (Rattus norvegicus, UniProt P30543) (P30543 whole entry): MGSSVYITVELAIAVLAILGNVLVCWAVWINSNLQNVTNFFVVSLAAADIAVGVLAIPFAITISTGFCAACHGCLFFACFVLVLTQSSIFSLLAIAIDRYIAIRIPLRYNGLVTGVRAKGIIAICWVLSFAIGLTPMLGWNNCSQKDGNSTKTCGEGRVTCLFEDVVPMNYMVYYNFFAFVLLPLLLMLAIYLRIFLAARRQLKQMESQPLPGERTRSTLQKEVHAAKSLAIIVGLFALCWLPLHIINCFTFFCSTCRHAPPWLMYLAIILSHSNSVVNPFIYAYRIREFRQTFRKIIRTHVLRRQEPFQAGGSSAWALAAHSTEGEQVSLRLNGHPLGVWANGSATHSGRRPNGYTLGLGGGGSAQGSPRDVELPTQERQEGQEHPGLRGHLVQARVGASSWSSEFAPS
Chain of Adenosine receptor A2a (Rattus norvegicus) (P30543 whole entry): as above

COc1ccc(C(=O)Nc2nc(-c3ccccc3)c(C(=O)c3ccc(C)cc3)s2)cc1
inhibition [1]: 15%
Ki (Adenosine receptor A3 [2]): > 10000 nM
inhibition [3]: 7%
inhibition [4]: 45%
inhibition (Adenosine receptor A2a [5]): 28%
Ki (Adenosine receptor A3 [6]): > 1000 nM
IC50 (Adenosine receptor A1 [7]): 0.0756 nM
Ki (Adenosine receptor A1 [8]): 0.529 nM
Ki (Adenosine receptor A2a [9]): > 1000 nM
Ki (Adenosine receptor A2b): > 100 nM
inhibition [10]: 13%
Ki (Adenosine receptor A1 [11]): 0.529 nM
